In BindingDB's records for doi:10.1021/np070447m (2008):
pIC50: −log10 of the molar value.

Experiments:
[1] = molecular target: Angiopoietin-1 receptor (Homo sapiens, UniProt Q02763); test: Inhibition of recombinant TIE2
[2] = molecular target: Hepatocyte growth factor receptor (Homo sapiens, UniProt P08581); test: Inhibition of recombinant MET
[3] = molecular target: T1, Ephrin type-B receptor 4 (Homo sapiens, UniProt P54760); test: Inhibition of recombinant EPHB4
T1 sequence (P54760 whole entry): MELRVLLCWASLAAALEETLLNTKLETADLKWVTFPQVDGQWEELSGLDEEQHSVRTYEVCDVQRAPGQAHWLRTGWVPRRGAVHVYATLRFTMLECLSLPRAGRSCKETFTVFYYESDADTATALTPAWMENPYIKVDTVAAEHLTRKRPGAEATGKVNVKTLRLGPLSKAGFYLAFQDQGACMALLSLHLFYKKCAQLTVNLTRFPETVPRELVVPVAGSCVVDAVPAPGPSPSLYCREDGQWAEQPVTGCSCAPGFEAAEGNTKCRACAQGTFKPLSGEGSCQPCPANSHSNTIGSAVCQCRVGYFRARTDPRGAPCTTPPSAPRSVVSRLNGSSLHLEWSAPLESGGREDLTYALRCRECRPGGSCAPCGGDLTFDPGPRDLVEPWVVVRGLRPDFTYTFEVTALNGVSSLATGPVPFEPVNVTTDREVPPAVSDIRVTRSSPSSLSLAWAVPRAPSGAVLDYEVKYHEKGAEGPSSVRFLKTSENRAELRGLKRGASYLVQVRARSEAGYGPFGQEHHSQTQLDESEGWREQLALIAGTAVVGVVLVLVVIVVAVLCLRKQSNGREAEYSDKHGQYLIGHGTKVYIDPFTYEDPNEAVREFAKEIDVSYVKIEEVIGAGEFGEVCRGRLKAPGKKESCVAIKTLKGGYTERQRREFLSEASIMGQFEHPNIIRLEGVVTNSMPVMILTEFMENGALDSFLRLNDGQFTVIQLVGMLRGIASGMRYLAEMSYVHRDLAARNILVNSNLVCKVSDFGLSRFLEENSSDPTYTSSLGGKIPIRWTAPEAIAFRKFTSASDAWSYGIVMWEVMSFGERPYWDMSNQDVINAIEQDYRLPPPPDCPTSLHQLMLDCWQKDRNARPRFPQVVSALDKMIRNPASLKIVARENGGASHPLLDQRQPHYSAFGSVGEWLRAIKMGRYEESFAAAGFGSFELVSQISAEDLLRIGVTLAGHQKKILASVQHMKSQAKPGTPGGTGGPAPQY
How it was run: (§1)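 Purified recombinant kinase, 50 µL reaction. 1 µM [γ-33P]-ATP with substrate; compound added in 10% DMSO. Tested over several concentrations; IC50 in g/mL.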

[4] = molecular target: Receptor tyrosine-protein kinase erbB-2 (Homo sapiens, UniProt P04626); test: Inhibition of recombinant ERBB2
Receptor tyrosine-protein kinase erbB-2, sequence (P04626 whole entry): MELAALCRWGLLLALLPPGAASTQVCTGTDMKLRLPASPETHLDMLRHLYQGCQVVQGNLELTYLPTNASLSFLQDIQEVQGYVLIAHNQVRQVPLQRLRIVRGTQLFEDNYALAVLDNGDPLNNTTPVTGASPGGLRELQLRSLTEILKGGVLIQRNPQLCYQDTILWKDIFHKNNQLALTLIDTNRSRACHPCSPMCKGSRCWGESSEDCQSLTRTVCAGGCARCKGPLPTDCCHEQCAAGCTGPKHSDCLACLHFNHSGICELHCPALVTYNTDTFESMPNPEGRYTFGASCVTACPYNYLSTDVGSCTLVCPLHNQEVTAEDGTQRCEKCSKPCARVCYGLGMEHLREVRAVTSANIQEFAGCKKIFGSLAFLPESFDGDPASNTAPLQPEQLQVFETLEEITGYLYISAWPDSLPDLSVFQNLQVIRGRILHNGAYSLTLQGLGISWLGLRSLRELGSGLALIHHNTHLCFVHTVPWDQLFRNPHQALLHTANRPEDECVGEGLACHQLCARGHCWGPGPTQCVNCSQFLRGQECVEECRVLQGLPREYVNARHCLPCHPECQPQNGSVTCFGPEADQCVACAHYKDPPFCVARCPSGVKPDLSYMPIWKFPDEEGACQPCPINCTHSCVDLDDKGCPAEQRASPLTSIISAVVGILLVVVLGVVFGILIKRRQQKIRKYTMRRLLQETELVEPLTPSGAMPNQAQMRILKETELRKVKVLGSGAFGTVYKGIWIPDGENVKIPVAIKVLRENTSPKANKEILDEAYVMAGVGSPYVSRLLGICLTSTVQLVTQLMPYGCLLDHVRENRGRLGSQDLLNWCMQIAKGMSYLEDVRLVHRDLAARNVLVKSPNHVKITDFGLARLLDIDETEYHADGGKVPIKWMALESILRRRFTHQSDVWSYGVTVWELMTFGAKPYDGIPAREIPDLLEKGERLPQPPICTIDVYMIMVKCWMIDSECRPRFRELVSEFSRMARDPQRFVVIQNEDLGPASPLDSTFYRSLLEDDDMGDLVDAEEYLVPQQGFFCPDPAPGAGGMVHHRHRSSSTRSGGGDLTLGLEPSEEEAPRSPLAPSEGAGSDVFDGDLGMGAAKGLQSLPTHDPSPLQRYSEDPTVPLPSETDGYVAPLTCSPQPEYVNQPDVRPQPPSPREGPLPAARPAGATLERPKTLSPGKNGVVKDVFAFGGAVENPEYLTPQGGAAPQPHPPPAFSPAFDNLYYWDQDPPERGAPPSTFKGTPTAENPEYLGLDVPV

[5] = molecular target: Focal adhesion kinase 1 (Homo sapiens, UniProt Q05397); test: Inhibition of recombinant FAK
Focal adhesion kinase 1, sequence (Q05397 whole entry): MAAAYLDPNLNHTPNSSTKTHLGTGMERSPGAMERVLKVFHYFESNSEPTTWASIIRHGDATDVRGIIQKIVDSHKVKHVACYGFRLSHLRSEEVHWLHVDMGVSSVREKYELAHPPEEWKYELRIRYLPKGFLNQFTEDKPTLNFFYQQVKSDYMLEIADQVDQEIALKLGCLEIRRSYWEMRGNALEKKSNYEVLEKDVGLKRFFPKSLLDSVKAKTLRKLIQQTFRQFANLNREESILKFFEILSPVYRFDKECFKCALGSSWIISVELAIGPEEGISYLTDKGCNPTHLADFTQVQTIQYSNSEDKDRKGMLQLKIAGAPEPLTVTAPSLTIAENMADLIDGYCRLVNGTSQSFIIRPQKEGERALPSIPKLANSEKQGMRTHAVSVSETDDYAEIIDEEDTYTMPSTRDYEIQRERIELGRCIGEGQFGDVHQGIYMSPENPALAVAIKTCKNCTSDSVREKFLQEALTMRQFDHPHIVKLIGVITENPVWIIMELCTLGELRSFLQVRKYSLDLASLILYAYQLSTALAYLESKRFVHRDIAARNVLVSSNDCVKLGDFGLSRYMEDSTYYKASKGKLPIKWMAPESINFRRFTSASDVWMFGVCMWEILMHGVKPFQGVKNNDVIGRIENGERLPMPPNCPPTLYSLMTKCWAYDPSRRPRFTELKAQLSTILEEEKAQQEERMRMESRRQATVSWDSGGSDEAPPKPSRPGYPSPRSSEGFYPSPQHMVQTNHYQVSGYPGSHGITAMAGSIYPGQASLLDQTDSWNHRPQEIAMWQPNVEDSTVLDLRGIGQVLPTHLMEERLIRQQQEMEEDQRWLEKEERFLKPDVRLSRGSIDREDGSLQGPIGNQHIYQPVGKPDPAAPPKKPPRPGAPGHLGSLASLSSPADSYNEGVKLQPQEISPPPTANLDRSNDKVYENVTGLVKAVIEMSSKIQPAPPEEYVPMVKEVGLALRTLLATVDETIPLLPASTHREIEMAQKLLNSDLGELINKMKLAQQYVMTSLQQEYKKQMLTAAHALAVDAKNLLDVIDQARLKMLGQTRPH

[6] = molecular target: RAC-alpha serine/threonine-protein kinase (Homo sapiens, UniProt P31749); test: Inhibition of recombinant AKT1; how it was run: as §1
RAC-alpha serine/threonine-protein kinase, sequence (P31749 whole entry): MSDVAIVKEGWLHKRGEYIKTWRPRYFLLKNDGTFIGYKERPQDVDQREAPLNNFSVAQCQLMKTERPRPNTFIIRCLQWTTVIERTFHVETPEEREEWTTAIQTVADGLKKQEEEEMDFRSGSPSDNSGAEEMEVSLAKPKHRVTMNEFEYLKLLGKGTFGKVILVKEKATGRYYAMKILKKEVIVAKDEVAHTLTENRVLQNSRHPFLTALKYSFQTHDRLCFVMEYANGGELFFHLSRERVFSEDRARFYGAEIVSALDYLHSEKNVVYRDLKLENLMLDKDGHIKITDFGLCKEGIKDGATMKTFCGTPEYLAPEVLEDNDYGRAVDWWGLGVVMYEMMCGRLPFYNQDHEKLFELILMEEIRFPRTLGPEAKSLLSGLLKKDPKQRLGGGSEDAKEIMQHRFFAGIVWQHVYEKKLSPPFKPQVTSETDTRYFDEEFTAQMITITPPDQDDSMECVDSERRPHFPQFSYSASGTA

[7] = molecular target: Cyclin-dependent kinase 2 (Homo sapiens, UniProt P24941); test: Inhibition of recombinant CDK2/CycA; how it was run: as §1
[8] = molecular target: Mitogen-activated protein kinase kinase kinase 8 (Homo sapiens, UniProt P41279); test: Inhibition of recombinant COT
[9] = molecular target: Insulin-like growth factor 1 receptor (Homo sapiens, UniProt P08069); test: Inhibition of recombinant IGF1R; how it was run: as §1
[10] = molecular target: Proto-oncogene tyrosine-protein kinase Src (Homo sapiens, UniProt P12931); test: Inhibition of recombinant SRC; how it was run: as §1
Proto-oncogene tyrosine-protein kinase Src, sequence (P12931 2-536 limits assumed): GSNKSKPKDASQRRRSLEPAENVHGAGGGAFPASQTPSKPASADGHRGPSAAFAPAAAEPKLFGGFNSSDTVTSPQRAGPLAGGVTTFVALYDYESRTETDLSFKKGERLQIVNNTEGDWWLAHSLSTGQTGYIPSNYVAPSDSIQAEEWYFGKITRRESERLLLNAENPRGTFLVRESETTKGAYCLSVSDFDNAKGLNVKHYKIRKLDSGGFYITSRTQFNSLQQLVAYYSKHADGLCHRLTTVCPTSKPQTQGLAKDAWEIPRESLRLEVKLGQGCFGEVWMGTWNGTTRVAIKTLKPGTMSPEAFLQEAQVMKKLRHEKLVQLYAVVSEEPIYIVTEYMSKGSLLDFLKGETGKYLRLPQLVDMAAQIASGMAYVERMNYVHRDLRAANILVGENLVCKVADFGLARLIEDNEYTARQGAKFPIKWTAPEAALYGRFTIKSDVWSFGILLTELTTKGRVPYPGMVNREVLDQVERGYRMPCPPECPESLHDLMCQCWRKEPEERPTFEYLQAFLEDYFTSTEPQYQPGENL

[11] = molecular target: Serine/threonine-protein kinase PLK1 (Homo sapiens, UniProt P53350); test: Inhibition of recombinant PLK1
[12] = molecular target: Vascular endothelial growth factor receptor 3 (Homo sapiens, UniProt P35916); test: Inhibition of recombinant VEGFR3; how it was run: as §1
[13] = molecular target: Aurora kinase B (Homo sapiens, UniProt Q96GD4); test: Inhibition of recombinant Aurora B; how it was run: as §1
Aurora kinase B, sequence (Q96GD4 whole entry): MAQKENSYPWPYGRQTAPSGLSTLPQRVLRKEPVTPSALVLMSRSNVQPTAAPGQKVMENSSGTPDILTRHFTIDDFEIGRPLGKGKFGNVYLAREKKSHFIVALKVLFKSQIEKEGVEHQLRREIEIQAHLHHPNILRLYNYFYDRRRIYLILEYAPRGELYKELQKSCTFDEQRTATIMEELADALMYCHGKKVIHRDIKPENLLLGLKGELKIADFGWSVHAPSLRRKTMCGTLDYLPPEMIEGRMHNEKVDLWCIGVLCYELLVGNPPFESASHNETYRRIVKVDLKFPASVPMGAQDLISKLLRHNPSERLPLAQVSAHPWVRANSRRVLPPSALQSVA

[14] = molecular target: Serine/threonine-protein kinase B-raf (Homo sapiens, UniProt P15056, V600E); test: Inhibition of recombinant B-RAF-V600E mutant; how it was run: as §1
[15] = molecular target: Cyclin-dependent kinase 4/G1/S-specific cyclin-D1 (Homo sapiens, UniProt P11802); test: Inhibition of recombinant CDK4/CycD1
[16] = molecular target: T2, NUAK family SNF1-like kinase 1 (Homo sapiens, UniProt O60285); test: Inhibition of recombinant ARK5
T2 sequence (O60285 whole entry): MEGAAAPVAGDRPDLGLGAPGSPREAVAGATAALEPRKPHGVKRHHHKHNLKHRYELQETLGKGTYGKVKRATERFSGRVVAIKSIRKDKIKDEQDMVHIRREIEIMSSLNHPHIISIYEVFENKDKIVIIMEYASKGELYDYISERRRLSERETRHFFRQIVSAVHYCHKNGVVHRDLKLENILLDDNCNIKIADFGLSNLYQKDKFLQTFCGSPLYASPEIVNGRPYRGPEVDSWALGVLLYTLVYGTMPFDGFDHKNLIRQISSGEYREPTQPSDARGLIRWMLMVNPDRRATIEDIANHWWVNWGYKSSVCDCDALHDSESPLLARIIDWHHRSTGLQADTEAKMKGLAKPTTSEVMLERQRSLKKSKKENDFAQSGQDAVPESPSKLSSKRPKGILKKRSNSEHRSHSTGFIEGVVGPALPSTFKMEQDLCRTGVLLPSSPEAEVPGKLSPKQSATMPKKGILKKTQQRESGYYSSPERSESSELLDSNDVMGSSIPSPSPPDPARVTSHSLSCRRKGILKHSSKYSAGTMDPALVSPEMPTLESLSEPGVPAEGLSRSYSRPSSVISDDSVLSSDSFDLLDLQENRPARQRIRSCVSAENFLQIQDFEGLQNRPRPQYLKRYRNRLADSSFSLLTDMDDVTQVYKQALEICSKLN

[17] = molecular target: T3, Aurora kinase A (Homo sapiens, UniProt O14965); test: Inhibition of recombinant Aurora A; how it was run: as §1
T3 sequence (O14965 whole entry): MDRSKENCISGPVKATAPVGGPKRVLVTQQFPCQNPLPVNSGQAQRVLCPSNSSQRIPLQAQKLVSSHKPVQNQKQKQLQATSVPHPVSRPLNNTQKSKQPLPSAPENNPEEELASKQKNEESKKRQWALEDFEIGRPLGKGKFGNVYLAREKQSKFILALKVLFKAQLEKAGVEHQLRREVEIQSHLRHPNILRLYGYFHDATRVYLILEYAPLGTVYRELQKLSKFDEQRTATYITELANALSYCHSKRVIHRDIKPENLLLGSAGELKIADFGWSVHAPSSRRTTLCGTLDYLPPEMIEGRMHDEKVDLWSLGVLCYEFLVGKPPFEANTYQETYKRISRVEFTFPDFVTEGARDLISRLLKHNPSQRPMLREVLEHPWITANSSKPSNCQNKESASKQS

Hepatocyte growth factor receptor, sequence (P08581 whole entry): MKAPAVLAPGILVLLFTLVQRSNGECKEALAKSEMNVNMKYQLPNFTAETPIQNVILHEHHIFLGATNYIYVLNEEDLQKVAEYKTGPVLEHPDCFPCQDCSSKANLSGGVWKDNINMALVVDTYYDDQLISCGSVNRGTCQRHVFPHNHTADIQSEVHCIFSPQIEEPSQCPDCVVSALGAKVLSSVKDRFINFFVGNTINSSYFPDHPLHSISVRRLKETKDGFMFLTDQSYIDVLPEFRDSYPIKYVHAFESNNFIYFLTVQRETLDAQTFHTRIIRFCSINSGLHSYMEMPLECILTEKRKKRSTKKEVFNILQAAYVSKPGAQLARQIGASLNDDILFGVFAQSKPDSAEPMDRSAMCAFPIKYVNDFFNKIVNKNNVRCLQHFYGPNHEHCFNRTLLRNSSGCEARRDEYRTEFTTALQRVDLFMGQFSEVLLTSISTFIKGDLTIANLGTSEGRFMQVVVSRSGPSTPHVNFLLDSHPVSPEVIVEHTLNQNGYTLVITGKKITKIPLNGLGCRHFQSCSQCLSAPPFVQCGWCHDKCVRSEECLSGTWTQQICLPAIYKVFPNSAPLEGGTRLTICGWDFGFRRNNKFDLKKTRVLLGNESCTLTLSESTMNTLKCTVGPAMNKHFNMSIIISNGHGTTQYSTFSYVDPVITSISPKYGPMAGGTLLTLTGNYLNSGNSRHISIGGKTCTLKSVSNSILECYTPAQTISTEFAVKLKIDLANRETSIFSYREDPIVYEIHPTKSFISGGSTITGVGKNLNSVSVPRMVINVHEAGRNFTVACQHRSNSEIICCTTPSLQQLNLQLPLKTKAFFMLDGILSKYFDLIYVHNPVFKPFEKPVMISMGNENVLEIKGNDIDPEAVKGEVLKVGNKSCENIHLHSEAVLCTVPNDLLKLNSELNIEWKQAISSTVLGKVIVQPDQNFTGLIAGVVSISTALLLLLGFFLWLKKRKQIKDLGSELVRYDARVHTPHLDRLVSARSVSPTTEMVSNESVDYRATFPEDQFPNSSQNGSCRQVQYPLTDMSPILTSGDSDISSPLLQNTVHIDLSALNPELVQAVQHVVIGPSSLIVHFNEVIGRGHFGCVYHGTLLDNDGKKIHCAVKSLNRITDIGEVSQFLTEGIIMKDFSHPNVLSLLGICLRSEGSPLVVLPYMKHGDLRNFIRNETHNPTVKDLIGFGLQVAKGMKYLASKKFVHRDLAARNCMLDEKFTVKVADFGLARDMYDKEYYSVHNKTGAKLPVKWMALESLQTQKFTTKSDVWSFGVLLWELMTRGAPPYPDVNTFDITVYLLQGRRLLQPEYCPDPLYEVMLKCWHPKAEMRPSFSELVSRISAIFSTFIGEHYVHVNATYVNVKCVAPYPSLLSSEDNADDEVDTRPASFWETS

With `COc1cc(O)c2c(c1)-c1cc(O)c(O)cc1COC2=O` [Alterlactone] the pIC50 [1] was less than 4.46, the pIC50 [2] was less than 4.46 and the pIC50 [3] was less than 4.46. It also gave a pIC50 [4] of less than 4.46, a pIC50 [5] of less than 4.46 and a pIC50 [6] of less than 4.46. It also gave a pIC50 [7] of less than 4.46, a pIC50 [8] of less than 4.46 and a pIC50 [9] of less than 4.46. It also gave a pIC50 [10] of less than 4.46, a pIC50 [11] of less than 4.46 and a pIC50 [12] of less than 4.46. It also gave a pIC50 [13] of less than 4.46, a pIC50 [14] of less than 4.46 and a pIC50 [15] of less than 4.46. It also gave a pIC50 [16] of less than 4.46 and a pIC50 [17] of less than 4.46.

In the case of `COc1cc(O)c2c(c1)C1(OC2=O)C(=O)C(=O)CC1C` (centres undefined) [TALAROFLAVONE], the pIC50 [1] was less than 4.44, the pIC50 [2] was less than 4.44 and the pIC50 [3] was less than 4.44. The pIC50 [4] was less than 4.44, the pIC50 [5] was less than 4.44 and the pIC50 [6] was less than 4.44. It also gave a pIC50 [7] of less than 4.44, a pIC50 [8] of less than 4.44 and a pIC50 [9] of less than 4.44. For the same compound, the pIC50 [10] was less than 4.44, the pIC50 [11] was less than 4.44 and the pIC50 [12] was less than 4.44. It also gave a pIC50 [13] of less than 4.44, a pIC50 [14] of less than 4.44 and a pIC50 [15] of less than 4.44. It also gave a pIC50 [16] of less than 4.44 and a pIC50 [17] of less than 4.44.
